The values that follow come from ChEMBL document CHEMBL3046550, “Design, synthesis, and insecticidal evaluation of new benzoylureas containing amide and sulfonate groups based on the sulfonylurea receptor protein binding site for diflubenzuron and glibenclamide” (2013).

What all share (format): functional
Details in all cases: 96 h

For test [1], the system named is Mythimna separata. The experiment in a line: Larvicidal activity against fourth instar larvae of Mythimna separata (Oriental armyworm) infected compound-treated corn leaves assessed as mortality at 50 mg/l measured after 4 days. Summed up:
(§1)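 Petri dishes each infested with 10 fourth-instar larvae; percentage mortality scored 4 days after treatment. Three replicates per treatment, with the reported value the mean of the three.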

The test system of test [2] is Mythimna separata. In words: Larvicidal activity against fourth instar larvae ofMythimna separata (Oriental armyworm) infected compound-treated corn leaves assessed as mortality at 200 mg/l measured after 4 days. The essentials:
as §1

In test [3] the test system is Mythimna separata. The experiment in a line: Larvicidal activity against fourth instar larvae of Mythimna separata (Oriental armyworm) infected compound-treated corn leaves assessed as mortality at 100 mg/l measured after 4 days. Summed up:
as §1

Test [4] has as its system Plutella xylostella. In words: Larvicidal activity against second-instar larvae of Plutella xylostella (diamondback moth) infected in compound-treated cabbage leaves assessed as mortality at 200 mg/l measured after 4 days. Summed up:
(§2)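 Test solutions at the different concentrations were made by dissolving compounds in DMF and adding distilled water.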

In test [5] the test system is Plutella xylostella. The experiment in a line: Larvicidal activity against second-instar larvae of Plutella xylostella (diamondback moth) infected in compound-treated cabbage leaves assessed as mortality at 20 mg/l measured after 4 days. The essentials: as §2
The test system of test [6] is Mythimna separata. In words: Larvicidal activity against fourth instar larvae of Mythimna separata (Oriental armyworm) infected compound-treated corn leaves assessed as mortality at 10 mg/l measured after 4 days. Summed up: as §1
Test [7] relates to Plutella xylostella. The experiment in a line: Larvicidal activity against second-instar larvae of Plutella xylostella (diamondback moth) infected in compound-treated cabbage leaves assessed as mortality at 5 mg/l measured after 4 days. Summed up: as §2
Test [8] has as its system Mythimna separata. The experiment in a line: Larvicidal activity against fourth instar larvae of Mythimna separata (Oriental armyworm) infected compound-treated corn leaves assessed as mortality at 20 mg/l measured after 4 days. Summed up:
as §1

For test [9], the system named is Plutella xylostella. In words: Larvicidal activity against second-instar larvae of Plutella xylostella (diamondback moth) infected in compound-treated cabbage leaves assessed as mortality at 2 mg/l measured after 4 days. The essentials: as §2
Test [10] has as its system Mythimna separata. The experiment in a line: Larvicidal activity against fourth instar larvae of Mythimna separata (Oriental armyworm) infected compound-treated corn leaves assessed as mortality at 5 mg/l measured after 4 days. Summed up:
as §1

The test system of test [11] is Mythimna separata. The experiment in a line: Larvicidal activity against fourth instar larvae of Mythimna separata (Oriental armyworm) infected compound-treated corn leaves assessed as mortality at 1 mg/l measured after 4 days. Summed up:
as §1

For test [12], the system named is Mythimna separata. The experiment in a line: Larvicidal activity against fourth instar larvae of Mythimna separata (Oriental armyworm) infected compound-treated corn leaves assessed as mortality at 2.5 mg/l measured after 4 days. Summed up: as §1

Turning to `O=C(NC(=O)c1c(F)cccc1F)Nc1ccc(S(=O)(=O)OCCF)cc1`, the mortality (commonly the share of the test organisms that died) at 50 µg/mL with Mythimna separata [1] amounted to 0%. The mortality at 200 µg/mL in the test with Mythimna separata [2] was determined as 100%; in the test on Plutella xylostella [4] it was 20%. The mortality at 100 µg/mL in the test on Mythimna separata [3] came to 100%.

`O=C(NC(=O)c1c(F)cccc1F)Nc1ccc(S(=O)(=O)OCCCl)cc1`: the mortality at 50 µg/mL with Mythimna separata [1] came to 40%. Further, the mortality at 200 µg/mL with Mythimna separata [2] was found to be 100%; in the test with Plutella xylostella [4], 30%. Besides, in the test on Mythimna separata [3], the mortality at 100 µg/mL was determined as 100%.

For the molecule `O=C(NC(=O)c1c(F)cccc1F)Nc1ccc(S(=O)(=O)OC(C(F)(F)F)C(F)(F)F)cc1`, the mortality at 20 µg/mL in the test on Plutella xylostella [5] came out at 20%. In addition, the mortality at 200 µg/mL in the test with Mythimna separata [2] was 0%; in the test on Plutella xylostella [4], 60%.

`O=C(NC(=O)c1c(F)cccc1F)Nc1ccc(S(=O)(=O)OCCCCCl)cc1`: the mortality at 50 µg/mL with Mythimna separata [1] was determined as 20%. Moreover, the mortality at 200 µg/mL in the test with Mythimna separata [2] is 100%; with Plutella xylostella [4] it was 20%. In the test with Mythimna separata [3], the mortality at 100 µg/mL is 100%.

As to `CCCCCOS(=O)(=O)c1ccc(NC(=O)NC(=O)c2c(F)cccc2F)cc1`, the mortality at 50 µg/mL in the test with Mythimna separata [1] came out at 60%. For the same molecule, the results for the mortality at 200 µg/mL with Mythimna separata [2] and with Plutella xylostella [4] were 100% and 30%, respectively. The mortality at 100 µg/mL with Mythimna separata [3] amounted to 100%. Moreover, in the test on Mythimna separata [6], the mortality at 10 µg/mL came out at 95%.

As to `CC(C)(C)NC(=O)c1ccc(NC(=O)NC(=O)c2c(F)cccc2F)cc1`, in the test on Mythimna separata [1], the mortality at 50 µg/mL was 50%. Moreover, the mortality at 200 µg/mL in the test with Mythimna separata [2] amounted to 100%; with Plutella xylostella [4] it was 0%. Besides, in the test on Mythimna separata [3], the mortality at 100 µg/mL amounted to 100%.

With `CC(C)N(C(=O)c1ccc(NC(=O)NC(=O)c2c(F)cccc2F)cc1)C(C)C`, the mortality at 20 µg/mL in the test on Plutella xylostella [5] is 100%. Besides, the mortality at 200 µg/mL in the test with Mythimna separata [2] was 0%.

On to `CN(C(=O)c1ccc(NC(=O)NC(=O)c2c(F)cccc2F)cc1)c1ccc(Cl)cc1`, for which the mortality at 200 µg/mL in the test on Mythimna separata [2] and with Plutella xylostella [4] was 0% each time.

With `O=C(NC(=O)c1c(F)cccc1F)Nc1ccc(C(=O)Nc2ccc(Cl)cc2)cc1`, the mortality at 200 µg/mL in the test with Mythimna separata [2] and in the test on Plutella xylostella [4] was 0% in each case.

Consider `CCCCNC(=O)c1ccc(NC(=O)NC(=O)c2c(F)cccc2F)cc1`, for which the mortality at 200 µg/mL with Mythimna separata [2] and in the test on Plutella xylostella [4] was 0% in each case.

For the molecule `O=C(NC(=O)c1c(F)cccc1F)Nc1ccc(C(=O)N2CCOCC2)cc1`, the mortality at 200 µg/mL in the test on Mythimna separata [2] and with Plutella xylostella [4] was 0% in each case.

On to `CC(C)(C)c1ccc(CNC(=O)c2ccc(NC(=O)NC(=O)c3c(F)cccc3F)cc2)cc1`, for which the mortality at 200 µg/mL in the test with Mythimna separata [2] and in the test with Plutella xylostella [4] was 0% throughout.

On to `O=C(NC(=O)c1c(F)cccc1F)Nc1ccc(S(=O)(=O)Oc2ccc(Cl)cc2)cc1`, for which the mortality at 200 µg/mL in the test on Mythimna separata [2] and in the test with Plutella xylostella [4] was 0% in each case.

`CC1CCC(C(C)C)C(OS(=O)(=O)c2ccc(NC(=O)NC(=O)c3c(F)cccc3F)cc2)C1` (stereo not drawn): the mortality at 200 µg/mL in the test with Mythimna separata [2] and in the test with Plutella xylostella [4] was 0% in each case.

Regarding `O=C(NC(=O)c1c(F)cccc1F)Nc1ccc(S(=O)(=O)OCC(F)(F)F)cc1`, the mortality at 20 µg/mL in the test on Plutella xylostella [5] and in the test on Mythimna separata [8] was 100% each time. For the same molecule, the mortality at 50 µg/mL in the test with Mythimna separata [1] was 100%. The mortality at 200 µg/mL in the test on Mythimna separata [2] and in the test on Plutella xylostella [4] was 100% in each case. The mortality at 5 µg/mL in the test on Plutella xylostella [7] was 90%; in the test on Mythimna separata [10] it was 60%. Moreover, the mortality at 100 µg/mL in the test on Mythimna separata [3] was 100%. Also, the mortality at 2 µg/mL with Plutella xylostella [9] is 40%. Moreover, in the test on Mythimna separata [6], the mortality at 10 µg/mL came out at 100%.

Take `O=C(NC(=O)c1c(F)cccc1F)Nc1ccc(CO/N=C(/c2ccc(Cl)cc2)C2CC2)cc1` [FLUCYCLOXURON]: in the test on Mythimna separata [11], the mortality at 1 µg/mL came out at 10%. Further, the mortality at 5 µg/mL in the test on Mythimna separata [10] worked out at 90%. Also, the mortality at 2.5 µg/mL in the test on Mythimna separata [12] stood at 50%.
